Measurements reported in ChEMBL document CHEMBL2150962, “Antimicrobial rubrolides from a South African species of Synoicum tunicate” (J Nat Prod, 2012).

Columns and labels:
[1] = system: Staphylococcus aureus; test: Antimicrobial activity against methicillin-resistant Staphylococcus aureus ATCC BAA-1720; assay type: functional, organism-based
[2] = system: Staphylococcus epidermidis; test: Antimicrobial activity against Staphylococcus epidermidis ATCC 35984TCC BAA-1721; assay type: functional, organism-based
Summary of the method: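 Microtiter broth dilution; S. epidermidis ATCC 35984 grown in tryptic soy broth, inoculum 5 × 10⁵ cfu/mL, 16 h static incubation at 37 °C. Compound tested over 130 - 0.3 μg/mL. Technical duplicates, biological triplicate; percentage inhibition fitted by nonlinear regression to IC50.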

[3] = system: Enterococcus faecalis; test: Antimicrobial activity against gentamycin- and vancomycin-resistant Enterococcus faecalis ATCC 700802 at 100 ug/ml; assay type: functional; conditions: read-out: GI
[4] = system: Escherichia coli; test: Antimicrobial activity against Escherichia coli O157:H7 at 100 ug/ml; assay type: functional; conditions: read-out: GI

Compound	IC50 [1]	IC50 [2]	inhibition of growth at 100 µg/mL [3]	inhibition of growth at 100 µg/mL [4]
O=C1C=C(c2ccc(O)cc2)/C(=C/c2ccc(O)cc2)O1 [RUBROLIDE E]	105 µM	21 µM	89%	16%
COc1ccc(/C=C2\OC(=O)C=C2c2ccc(O)cc2)cc1Br	256 µM	98 µM	43%	22%
COc1ccc(/C=C2\OC(=O)C=C2c2ccc(O)c(Br)c2)cc1	360 µM	42 µM	2%	14%
O=C1C=C(c2ccc(O)c(Br)c2)/C(=C/c2ccc(O)c(Br)c2)O1	89 µM	28 µM	2%	25%
COc1ccc(/C=C2\OC(=O)C=C2c2ccc(O)cc2)cc1 [RUBROLIDE F]	1010 µM	79 µM	47%	15%
O=C1C=C(c2ccc(O)c(Br)c2)/C(=C/c2ccc(O)cc2)O1	82 µM	38 µM	16%	0%
